Publication PMC8978659 (RSC Advances, 2021)

Test system: RAW264.7 cells
Assay: Cytotoxicity test, CCK-8
Type: cell-based
Details: 10 μM, 48 h, CCK-8, OD 450 nm, duplicate independent experiments
In short: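 RAW264.7 cells seeded at 1 × 10^5 per mL and exposed for 48 h to test compound at 0, 1.25, 2.5, 5 and 10 μM. CCK-8 reagent added, then 4 h at 37 °C protected from light. Absorbance read at 450 nm. Survival rate = OD of treated / OD of blank control; cytotoxic effect = 1 − survival rate.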

## NCC1CC(=S)N2CC3CCCN4CCCC(C34)C2C1 (stereo not shown) [M19, 13-Aminomethyl-15-thiomatrine]
  cell viability inhibition: about 20%
